Test results published in ChEMBL document CHEMBL3414473.
Active and inactive are the calls of the source. The rule behind the calls is not given here.

Key:
[1] = target: PH domain leucine-rich repeat-containing protein phosphatase 1 (Homo sapiens, UniProt O60346); experiment: Inhibition of PHLPP1-mediated reduction in phosphorylation of Akt at Ser473 in human PC3 cells after 24 hrs by Western blot analysis; type: cell-based; details: PC-3
Summary of the method: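 LNCaP or PC-3 cells treated at various concentrations for 24 h in serum-free medium. Lysed in SDS buffer (50 mM Tris pH 8, 10 mM EDTA, 1% SDS, protease inhibitors); equal protein run on SDS-PAGE and transferred to nitrocellulose. Primary antibodies 1:1000 overnight at 4 °C, HRP secondary 1:2000; detected by ECL.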

Scaffold protein ILK = target: T1, Scaffold protein ILK (Homo sapiens, UniProt Q13418); experiment: Binding affinity to GST-tagged PH domain of ILK (unknown origin) by surface Plasmon resonance spectroscopy
T1 sequence (Q13418 whole entry): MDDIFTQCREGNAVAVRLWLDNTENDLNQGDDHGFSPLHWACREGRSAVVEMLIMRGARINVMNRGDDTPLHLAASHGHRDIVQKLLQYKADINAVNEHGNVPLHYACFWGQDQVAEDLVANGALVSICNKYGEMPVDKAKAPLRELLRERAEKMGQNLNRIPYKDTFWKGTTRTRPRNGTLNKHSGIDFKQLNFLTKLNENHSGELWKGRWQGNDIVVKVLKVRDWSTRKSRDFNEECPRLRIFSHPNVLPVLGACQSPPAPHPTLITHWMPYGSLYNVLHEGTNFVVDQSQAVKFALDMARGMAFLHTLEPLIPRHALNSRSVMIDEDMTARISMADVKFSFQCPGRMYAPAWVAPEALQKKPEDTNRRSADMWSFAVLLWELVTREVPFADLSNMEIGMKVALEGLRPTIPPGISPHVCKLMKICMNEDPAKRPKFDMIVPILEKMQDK
Summary of the method: (§1)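 SPR: GST-tagged PH domain fusion protein immobilized on CM5 chip by amine coupling to about 17000 RU. Analyte injected at 1–20 µM at 30 µL/min; DMSO in samples and running buffer ≤1% (v/v). Kd obtained from sensorgram fitting.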

PC-3 [2] = experiment: In vivo antitumor efficacy in human PC3 cells xenografted athymic nude mouse assessed as inhibition of tumor growth at 100 mg/kg, po for 21 days relative to vehicle treated control; type: functional, organism-based; parameters: dose 100 mg/kg
Summary of the method: (§2)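 Athymic nude mice given PC-3 cells sc (1 × 10⁶ per mouse); at about 50 mm³, randomized (n = 7) and dosed once daily for 21 days either ip at 50 mg/kg (vehicle saline/PEG400/DMSO/Tween 80, 65:20:10:5) or by oral gavage at 100 mg/kg (vehicle 0.5% methylcellulose/0.1% Tween 80 in water). Tumor volume measured weekly by calipers (width² × length × 0.52); phospho-proteins checked by Western blotting of tumor lysates.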

LNCaP [3] = experiment: Antiproliferative activity against human LNCAP cells assessed as suppression of cell viability after 24 hrs by MTT assay; type: functional, cell-based
Summary of the method: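 LNCaP cells seeded at 5000/well on poly-L-lysine-coated plates in 10% FBS; 24 h later exposed to agents in serum-free medium for 24 h. Viability expressed as percent of vehicle control; IC50 derived.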

PrEC = experiment: Antiproliferative activity against human PrEC cells assessed as suppression of cell viability after 24 hrs by MTT assay in serum free medium; type: cell-based
PC-3 [4] = experiment: In vivo antitumor efficacy in human PC3 cells xenografted athymic nude mouse assessed as decrease in phosphorylation of Akt at Thr308 in tumor at 50 mg/kg, ip for 21 days relative to vehicle treated control; type: functional, organism-based; parameters: dose 50 mg/kg; summary of the method: as §2
[5] = target: RAC-alpha serine/threonine-protein kinase (Homo sapiens, UniProt P31749); experiment: Binding affinity to GST-tagged PH domain of AKT (unknown origin) by surface Plasmon resonance spectroscopy; summary of the method: as §1
LNCaP [6] = experiment: Induction of ILK localization to human LNCAP cell membrane at 5 uM after 24 hrs by immunofluorescence staining analysis; type: functional, cell-based
Summary of the method: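 LNCaP cells on poly-L-lysine-coated surfaces, treated in serum-free medium for 24 h. Fixed in 4% formaldehyde, permeabilized with 0.1% Triton X-100, blocked in 1% FBS, primary antibody (1:300) overnight, then Alexa Fluor secondary 2 h; DAPI nuclei; confocal imaging with cross-sectional fluorescence intensity analysis.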

Sequence of RAC-alpha serine/threonine-protein kinase (P31749 whole entry, the tested form may be a part): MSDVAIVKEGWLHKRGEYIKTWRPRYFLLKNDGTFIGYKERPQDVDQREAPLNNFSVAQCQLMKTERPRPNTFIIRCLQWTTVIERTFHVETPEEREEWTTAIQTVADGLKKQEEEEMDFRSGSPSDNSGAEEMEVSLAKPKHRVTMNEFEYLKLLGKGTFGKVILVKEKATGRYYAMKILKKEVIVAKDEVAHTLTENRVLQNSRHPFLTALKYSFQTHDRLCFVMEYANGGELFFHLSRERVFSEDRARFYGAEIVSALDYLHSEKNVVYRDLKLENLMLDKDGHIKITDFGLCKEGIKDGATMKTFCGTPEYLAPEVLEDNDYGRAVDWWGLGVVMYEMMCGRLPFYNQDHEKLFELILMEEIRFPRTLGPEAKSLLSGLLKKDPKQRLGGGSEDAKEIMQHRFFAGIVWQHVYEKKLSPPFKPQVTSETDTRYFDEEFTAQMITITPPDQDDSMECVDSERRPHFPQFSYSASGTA
Sequence of PH domain leucine-rich repeat-containing protein phosphatase 1 (O60346 whole entry, the tested form may be a part): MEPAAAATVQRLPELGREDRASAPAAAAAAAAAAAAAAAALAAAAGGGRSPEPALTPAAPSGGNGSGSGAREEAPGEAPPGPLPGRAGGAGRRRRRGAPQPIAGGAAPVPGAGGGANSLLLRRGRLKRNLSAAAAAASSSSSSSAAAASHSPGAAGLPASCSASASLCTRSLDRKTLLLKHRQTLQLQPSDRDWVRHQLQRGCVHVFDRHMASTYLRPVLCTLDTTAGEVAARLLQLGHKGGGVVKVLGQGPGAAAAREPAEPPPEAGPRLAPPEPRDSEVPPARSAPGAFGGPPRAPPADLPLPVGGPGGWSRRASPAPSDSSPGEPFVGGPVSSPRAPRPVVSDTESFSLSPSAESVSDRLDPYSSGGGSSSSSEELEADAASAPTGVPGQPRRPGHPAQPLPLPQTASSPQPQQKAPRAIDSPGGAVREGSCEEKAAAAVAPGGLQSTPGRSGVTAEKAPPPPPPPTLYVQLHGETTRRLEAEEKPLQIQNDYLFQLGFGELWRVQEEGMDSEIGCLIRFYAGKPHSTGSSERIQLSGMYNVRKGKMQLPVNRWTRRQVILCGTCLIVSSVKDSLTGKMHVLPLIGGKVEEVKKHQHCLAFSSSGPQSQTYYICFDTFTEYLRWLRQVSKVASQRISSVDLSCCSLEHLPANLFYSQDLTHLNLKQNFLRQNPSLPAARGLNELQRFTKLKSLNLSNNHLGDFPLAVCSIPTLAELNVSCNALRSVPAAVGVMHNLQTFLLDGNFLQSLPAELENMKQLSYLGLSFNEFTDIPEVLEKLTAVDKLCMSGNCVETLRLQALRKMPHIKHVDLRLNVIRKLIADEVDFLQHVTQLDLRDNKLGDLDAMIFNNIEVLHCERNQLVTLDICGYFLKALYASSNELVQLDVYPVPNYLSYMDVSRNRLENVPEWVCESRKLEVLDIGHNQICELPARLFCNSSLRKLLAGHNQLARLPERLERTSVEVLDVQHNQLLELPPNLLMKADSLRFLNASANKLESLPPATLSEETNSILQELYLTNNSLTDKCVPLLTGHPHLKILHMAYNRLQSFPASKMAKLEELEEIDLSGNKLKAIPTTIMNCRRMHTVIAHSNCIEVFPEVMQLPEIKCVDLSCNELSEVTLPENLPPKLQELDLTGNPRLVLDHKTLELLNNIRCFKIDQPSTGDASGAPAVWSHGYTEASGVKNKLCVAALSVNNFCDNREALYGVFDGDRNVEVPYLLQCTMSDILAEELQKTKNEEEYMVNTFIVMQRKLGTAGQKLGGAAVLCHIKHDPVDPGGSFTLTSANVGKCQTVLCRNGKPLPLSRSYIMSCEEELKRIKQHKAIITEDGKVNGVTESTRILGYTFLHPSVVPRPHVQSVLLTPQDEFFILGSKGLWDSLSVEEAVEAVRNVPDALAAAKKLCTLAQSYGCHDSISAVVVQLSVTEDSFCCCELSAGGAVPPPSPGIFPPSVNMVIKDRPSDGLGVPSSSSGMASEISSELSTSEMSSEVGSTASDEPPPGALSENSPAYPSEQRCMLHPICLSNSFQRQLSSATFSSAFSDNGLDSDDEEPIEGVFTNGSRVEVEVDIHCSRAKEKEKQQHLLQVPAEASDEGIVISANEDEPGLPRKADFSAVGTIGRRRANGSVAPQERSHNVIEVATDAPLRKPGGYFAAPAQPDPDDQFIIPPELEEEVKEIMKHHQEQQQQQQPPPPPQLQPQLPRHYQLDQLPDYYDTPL

What does the source list for `Cc1c(S(N)(=O)=O)cc2c(c1C)OC(C)(CCCC(C)C)CC2` (stereo not drawn)?
inhibition [1]: Dose-dependent effect; Kd (Scaffold protein ILK): 6.2 µM; Activity (PC-3 [2]): Active; IC50 (LNCaP [3]): 3 µM; Activity (PrEC): Non-toxic; inhibition (PC-3 [4]): inactive; Kd [5]: 0.2 µM; Activity (LNCaP [6]): inactive
